Data: ChEMBL document CHEMBL2407075, “Sulphonamido-quinoxalines: search for anticancer agent” (Eur J Med Chem, 2013)

Experiments:
Type in all cases: functional
DU-145 = experiment: Growth inhibition of human DU145 cells at 10 uM after 48 hrs by sulforhodamine B assay; conditions: DU-145, 48 h, read-out: GI
In short: (§1)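 Single-dose NCI-60 prescreen at 10 µM for 48 h at 37 °C and 5% CO2, using cells grown in RPMI 1640 with 5% FBS and 2 mM glutamine. Protein was measured by SRB after TCA fixation: 10% final for adherent lines, 16% for suspension lines. Absorbance was read at 515 nm. Percent growth inhibition was obtained by subtracting percent growth from 100.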

SF-295 = experiment: Growth inhibition of human SF295 cells at 10 uM after 48 hrs by sulforhodamine B assay; conditions: SF-295, 48 h, read-out: GI
In short: (§2)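 Single-dose screen at 10 µM across the NCI 60 panel. Cells in RPMI 1640 with 5% FBS and 2 mM L-glutamine, plated at 5000–40,000/well and preincubated 24 h at 37 °C, 5% CO2. Drug in DMSO, 48 h exposure. Fixed with TCA, stained with SRB, A515 read. Percent growth is taken relative to untreated control, and inhibition is 100 minus growth.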

UACC-62 = experiment: Growth inhibition of human UACC62 cells assessed as cell growth at 10^-8 M after 48 hrs by sulforhodamine B assay; conditions: UACC-62, 48 h, read-out: Activity
[1] = Growth inhibition of human EKVX cells assessed as cell growth at 10^-5 M after 48 hrs by sulforhodamine B assay; conditions: read-out: Activity
In short: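 Five-dose screen at NCI. Cells in RPMI 1640 with 5% FBS and 2 mM L-glutamine, seeded at 5000–40,000 cells/well and grown 24 h at 37 °C, 5% CO2 before dosing, with time-zero plates TCA-fixed. Drug diluted from DMSO stock to 0.01, 0.1, 1, 10 and 100 µM final, 48 h. Cells fixed with cold TCA (10% final), stained with 0.4% SRB and read at 515 nm. Percent growth from Tz, control and test absorbances; GI50, TGI and LC50 from dose-response curves.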

SR = experiment: Growth inhibition of human SR cells at 10 uM after 48 hrs by sulforhodamine B assay; conditions: read-out: GI; in short: as §2
CCRF-CEM = experiment: Growth inhibition of human CCRF-CEM cells at 10 uM after 48 hrs by sulforhodamine B assay; conditions: read-out: GI; in short: as §1
SN12C = experiment: Growth inhibition of human SN12C cells at 10 uM after 48 hrs by sulforhodamine B assay; conditions: read-out: GI; in short: as §2
786-0 = experiment: Growth inhibition of human 786-0 cells at 10 uM after 48 hrs by sulforhodamine B assay; conditions: 786-0, 48 h, read-out: GI; in short: as §1
LOX IMVI = experiment: Growth inhibition of human LOXIMVI cells at 10 uM after 48 hrs by sulforhodamine B assay; conditions: read-out: GI; in short: as §2
T47D = experiment: Growth inhibition of human T47D cells at 10 uM after 48 hrs by sulforhodamine B assay; conditions: read-out: GI; in short: as §2
OVCAR-5 = experiment: Growth inhibition of human OVCAR5 cells at 10 uM after 48 hrs by sulforhodamine B assay; conditions: OVCAR-5, 48 h, read-out: GI; in short: as §2
[2] = Growth inhibition of human EKVX cells at 10 uM after 48 hrs by sulforhodamine B assay; conditions: read-out: GI
In short: (§3)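 NCI-60 one-dose primary screen at a single 10 µM concentration. Cells in RPMI 1640 with 5% FBS, preincubated 24 h at 37 °C, 5% CO2. Drug exposure 48 h, then TCA fixation, SRB staining and absorbance at 515 nm. Percent growth calculated against time-zero and untreated control wells, then converted to percent growth inhibition.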

HOP-62 = experiment: Growth inhibition of human HOP62 cells at 10 uM after 48 hrs by sulforhodamine B assay; conditions: HOP-62, 48 h, read-out: GI; in short: as §3
NCI-H460 = experiment: Growth inhibition of human NCI-H460 cells at 10 uM after 48 hrs by sulforhodamine B assay; conditions: NCI-H460, 48 h, read-out: GI; in short: as §2
M14 = experiment: Growth inhibition of human M14 cells at 10 uM after 48 hrs by sulforhodamine B assay; conditions: M14, 48 h, read-out: GI; in short: as §2
NCI-H322M = experiment: Growth inhibition of human NCI-H322M cells at 10 uM after 48 hrs by sulforhodamine B assay; conditions: read-out: GI; in short: as §2
CAKI-1 = experiment: Growth inhibition of human CAKI-1 cells at 10 uM after 48 hrs by sulforhodamine B assay; conditions: CAKI-1, 48 h, read-out: GI; in short: as §1
RXF 393 = experiment: Growth inhibition of human RXF393 cells at 10 uM after 48 hrs by sulforhodamine B assay; conditions: RXF 393, 48 h, read-out: GI; in short: as §2
MOLT-4 = experiment: Growth inhibition of human MOLT4 cells at 10 uM after 48 hrs by sulforhodamine B assay; conditions: MOLT-4, 48 h, read-out: GI; in short: as §2
HL-60(TB) = experiment: Growth inhibition of human HL-60(TB) cells at 10 uM after 48 hrs by sulforhodamine B assay; conditions: HL-60, 48 h, read-out: GI
In short: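 Single-dose NCI-60 primary screen at 10 µM, 48 h exposure, SRB read-out. Growth percentage of treated versus untreated cells was recorded and given as percent inhibition by subtraction.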

SK-OV-3 = experiment: Growth inhibition of human SKOV3 cells at 10 uM after 48 hrs by sulforhodamine B assay; conditions: SK-OV-3, 48 h, read-out: GI; in short: as §2
K562 = experiment: Growth inhibition of human K562 cells assessed as cell growth at 10^-8 M after 48 hrs by sulforhodamine B assay; conditions: K562, 48 h, read-out: Activity
IGROV-1 = experiment: Growth inhibition of human IGROV1 cells at 10 uM after 48 hrs by sulforhodamine B assay; conditions: IGROV-1, 48 h, read-out: GI; in short: as §2
KM12 = experiment: Growth inhibition of human KM12 cells at 10 uM after 48 hrs by sulforhodamine B assay; conditions: KM12, 48 h, read-out: GI; in short: as §2
MDA-MB-231 = experiment: Growth inhibition of human MDA-MB-231 cells at 10 uM after 48 hrs by sulforhodamine B assay; conditions: MDA-MB-231, 48 h, read-out: GI; in short: as §2
MDA-MB-435 = experiment: Growth inhibition of human MDA-MB-435 cells at 10 uM after 48 hrs by sulforhodamine B assay; conditions: MDA-MB-435, 48 h, read-out: GI; in short: as §2
TK-10 = experiment: Growth inhibition of human TK10 cells at 10 uM after 48 hrs by sulforhodamine B assay; conditions: TK-10, 48 h, read-out: GI; in short: as §2
PC-3 = experiment: Growth inhibition of human PC3 cells at 10 uM after 48 hrs by sulforhodamine B assay; conditions: PC-3, 48 h, read-out: GI; in short: as §2
SNB-19 = experiment: Growth inhibition of human SNB19 cells at 10 uM after 48 hrs by sulforhodamine B assay; conditions: SNB-19, 48 h, read-out: GI; in short: as §2

Compound | inhibition of growth at 10 µM (DU-145) | inhibition of growth at 10 µM (SF-295) | inhibition of growth at 10 µM (SR) | inhibition of growth at 10 µM (CCRF-CEM) | inhibition of growth at 10 µM (SN12C) | inhibition of growth at 10 µM (786-0) | inhibition of growth at 10 µM (LOX IMVI) | inhibition of growth at 10 µM (T47D) | inhibition of growth at 10 µM (OVCAR-5) | inhibition of growth at 10 µM [2] | inhibition of growth at 10 µM (HOP-62) | inhibition of growth at 10 µM (NCI-H460) | inhibition of growth at 10 µM (M14) | inhibition of growth at 10 µM (NCI-H322M) | inhibition of growth at 10 µM (CAKI-1) | inhibition of growth at 10 µM (RXF 393) | inhibition of growth at 10 µM (MOLT-4) | inhibition of growth at 10 µM (HL-60(TB)) | inhibition of growth at 10 µM (SK-OV-3) | inhibition of growth at 10 µM (IGROV-1) | other results
O=S(=O)(Nc1ccccn1)c1ccc2nc(-c3ccccc3)c(-c3ccccc3)nc2c1 | 37.4% | 76.8% | -3.25% | 70.7% | 38.5% | 99.2% | 63.3% | 81.1% | 24.3% | 80.8% | 22.8% | 63.4% | 62.8% | 59.4% | 54.1% | -40.4% | 86.8% | 80.7% | 44.9% | 31.8% | growth at 0.01 µM (UACC-62): 92%; growth at 10 µM [1]: -2%; growth at 0.01 µM (K562): 105%; inhibition of growth at 10 µM (KM12): 61.5%; inhibition of growth at 10 µM (MDA-MB-231): 80.1%; inhibition of growth at 10 µM (MDA-MB-435): 54.2%; inhibition of growth at 10 µM (TK-10): 30.2%; inhibition of growth at 10 µM (PC-3): 72.2%; inhibition of growth at 10 µM (SNB-19): 43.6%
CC(=S)NS(=O)(=O)c1ccc2nc(-c3ccccc3)c(-c3ccccc3)nc2c1 | 2.63% | 5.83% | 41% | 24.8% | 2.83% | 2.83% | 12.2% | 40.6% | 2.84% | 8.53% | 2.84% | 8.63% | 2.85% | 17.8% | 5.83% | 14.5% | 20.5% | 35.3% | 4.85% | 14.8% | inhibition of growth at 10 µM (KM12): 16.8%; inhibition of growth at 10 µM (MDA-MB-231): 14.8%; inhibition of growth at 10 µM (MDA-MB-435): 4.73%; inhibition of growth at 10 µM (TK-10): 6.93%; inhibition of growth at 10 µM (PC-3): 33.9%; inhibition of growth at 10 µM (SNB-19): 2.12%
COc1ccccc1NS(=O)(=O)c1ccc2nc(-c3ccccc3)c(-c3ccccc3)nc2c1 | 18.9% | 15.9% | 81.9% | 49.8% | 32.6% | 41.5% | 23.3% | 63.9% | 12.7% | 48.8% | 2.12% | 45.5% | 26% | 23.2% | 23.9% | 70.7% | 56.9% | 60.7% | 18.6% | 11.8% | inhibition of growth at 10 µM (KM12): 8.62%; inhibition of growth at 10 µM (MDA-MB-231): 48.3%; inhibition of growth at 10 µM (MDA-MB-435): 22.5%; inhibition of growth at 10 µM (TK-10): 1.26%; inhibition of growth at 10 µM (PC-3): 52.8%; inhibition of growth at 10 µM (SNB-19): 41.9%
